Reference: BindingDB's records for doi:10.1016/j.bmc.2019.06.043 (Marquette University, 2019)

Target: T1, Proteinase-activated receptor 1 (Homo sapiens, UniProt P25116)
T1 sequence (P25116 whole entry): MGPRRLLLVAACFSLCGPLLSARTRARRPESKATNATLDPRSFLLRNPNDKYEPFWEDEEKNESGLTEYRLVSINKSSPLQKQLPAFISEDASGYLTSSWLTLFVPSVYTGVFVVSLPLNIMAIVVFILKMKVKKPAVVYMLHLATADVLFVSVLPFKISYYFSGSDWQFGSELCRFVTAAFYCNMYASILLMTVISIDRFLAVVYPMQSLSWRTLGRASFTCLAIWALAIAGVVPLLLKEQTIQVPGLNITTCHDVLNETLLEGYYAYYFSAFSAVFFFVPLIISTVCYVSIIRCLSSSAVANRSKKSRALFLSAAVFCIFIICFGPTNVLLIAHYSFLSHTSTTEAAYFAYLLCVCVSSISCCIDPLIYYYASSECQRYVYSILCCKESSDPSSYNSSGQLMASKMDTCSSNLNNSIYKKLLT
Assay: Negative allosteric modulation of PAR1 in human EAhy926 cells assessed as reduction in TFLLRN-NH2-induced intracellular calcium mobilization incubated for 15 mins followed by TFLLRN-NH2 addition by Fluo-4-AM dye based fluorescence assay
Summary of the method: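 Adherent EA.hy926 endothelial cells in 96-well format, intracellular Ca2+ mobilization triggered by PAR1 agonist TFLLRN-NH2 at 5 µM; single-point % inhibition at 10 µM (n = 4 wells, SEM); 7-point concentration-response curves, 3 wells per concentration, pIC50 from 4-variable non-linear regression; average IC50 ± SEM over independent assays.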

## CCCC(=O)Nc1cccc(NC(=O)c2ccccc2Br)c1
  IC50: 794 nM
